{
  "source": "ChEMBL document CHEMBL1129609",
  "about": "“Synthesis and antiviral activity evaluation of some new aminoadamantane derivatives. 2” (1996)",
  "format_in_all_cases": "functional",
  "key": {"HeLa [1]": {"tested_on": "HeLa", "assay": "Antiviral activity of compound was tested against morphology virus infected HeLa cell lines.", "conditions": "Homo sapiens"}, "HEF [2]": {"tested_on": "HEF", "assay": "Antiviral activity of compound was tested against vesicular virus infected HEF cell lines.", "conditions": "Homo sapiens", "outline": "(§1)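 Human embryonic fibroblasts, from embryonic lung or embryonic skin-muscle, infected with the virus. Endpoint is the minimum inhibitory concentration that reduces virus-induced cytopathicity by 50%. Values are averages of at least two separate experiments.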"}, "MDCK [3]": {"tested_on": "MDCK", "assay": "Antiviral activity of compound was tested against influenza […] virus infected MDCK cell lines", "conditions": "Canis lupus familiaris"}, "Vero [4]": {"tested_on": "Vero", "assay": "Antiviral activity of compound was tested against morphology virus infected Vero cell lines.", "conditions": "Chlorocebus sabaeus"}, "[5]": {"assay": "Antiviral activity against influenza A,H2N2 virus infected MDCK cell lines."}, "CCRF-CEM [6]": {"tested_on": "CCRF-CEM", "assay": "Antiviral activity of compound were tested against HIV-2 virus infected CEM cell lines.", "conditions": "Homo sapiens"}, "HEF [7]": {"tested_on": "HEF", "assay": "Antiviral activity of compound was tested against HSV-2 virus infected HEF cell lines.", "conditions": "Homo sapiens", "outline": "as §1"}, "HeLa [8]": {"tested_on": "HeLa", "assay": "Antiviral activity of compound was tested against stomatitis virus infected HeLa cell lines.", "conditions": "Homo sapiens", "outline": "(§2)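 Vero (African green monkey kidney), HeLa (human epithelial) or HEL (human embryonic lung) cell monolayers infected with the virus. Readout is the minimum inhibitory concentration that reduces virus-induced cytopathicity by 50%. Values are averages of at least two separate experiments.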"}, "HEF [9]": {"tested_on": "HEF", "assay": "Antiviral activity of compound was tested against vaccinia virus infected HEF cell lines.", "conditions": "Homo sapiens", "outline": "as §1"}, "Vero [10]": {"tested_on": "Vero", "assay": "Antiviral activity of compound was tested against sindbis virus infected vero cell lines.", "conditions": "Chlorocebus sabaeus", "outline": "as §2"}, "HEL [11]": {"tested_on": "HEL", "assay": "Antiviral activity of compound was tested against TK+VZV virus infected HEL cell lines.", "conditions": "Homo sapiens", "outline": "as §2"}, "CCRF-CEM [12]": {"tested_on": "CCRF-CEM", "assay": "Antiviral activity of compound was tested against viability virus infected CEM cell lines.", "conditions": "Homo sapiens"}, "MDCK [13]": {"tested_on": "MDCK", "assay": "Antiviral activity of compound was tested against influenza A,H3N2 virus infected MDCK cell lines.", "conditions": "Canis lupus familiaris"}, "Vero [14]": {"tested_on": "Vero", "assay": "Antiviral activity of compound were tested against semliki forest virus infected vero cell lines.", "conditions": "Chlorocebus sabaeus", "outline": "as §2"}, "HeLa [15]": {"tested_on": "HeLa", "assay": "Antiviral activity of compound was tested against Coxsackie B4 virus infected HeLa cell lines.", "conditions": "Homo sapiens", "outline": "as §2"}, "HeLa [16]": {"tested_on": "HeLa", "assay": "Antiviral activity of compound was tested against polio-1 virus infected HeLa cell lines.", "conditions": "Homo sapiens", "outline": "as §2"}, "HEF [17]": {"tested_on": "HEF", "assay": "Antiviral activity of compound was tested against TK-HSV-1 virus infected HEF cell lines.", "conditions": "Homo sapiens", "outline": "as §1"}, "Vero [18]": {"tested_on": "Vero", "assay": "Antiviral activity of compound was tested against reo1 virus infected vero cell lines.", "conditions": "Chlorocebus sabaeus", "outline": "as §2"}, "HEL [19]": {"tested_on": "HEL", "assay": "Antiviral activity of compound was tested against TK-VZV virus infected HEL cell lines.", "conditions": "Homo sapiens", "outline": "as §2"}, "HEF [20]": {"tested_on": "HEF", "assay": "Antiviral activity of compound was tested against morphology virus infected HEF cell lines.", "conditions": "Homo sapiens"}, "MDCK [21]": {"tested_on": "MDCK", "assay": "Antiviral activity of compound was tested against morphology virus infected MDCK cell lines.", "conditions": "Canis lupus familiaris"}, "CCRF-CEM [22]": {"tested_on": "CCRF-CEM", "assay": "Antiviral activity of compound was tested against HIV-1 virus infected CEM cell lines.", "conditions": "Homo sapiens"}, "Vero [23]": {"tested_on": "Vero", "assay": "Antiviral activity of compound was tested against Coxsackie B4 virus infected vero cell lines.", "conditions": "Chlorocebus sabaeus", "outline": "as §2"}, "HEL [24]": {"tested_on": "HEL", "assay": "Antiviral activity of compound was tested against HCMV virus infected HEL cell lines.", "conditions": "Homo sapiens", "outline": "as §2"}, "HEL [25]": {"tested_on": "HEL", "assay": "Antiviral activity of compound was tested against proliferation virus infected HEL cell lines.", "conditions": "Homo sapiens"}, "Vero [26]": {"tested_on": "Vero", "assay": "Antiviral activity of compound was tested against parainfluenza 3,[…] virus infected Vero cell lines.", "conditions": "Chlorocebus sabaeus", "outline": "as §2"}, "MDCK [27]": {"tested_on": "MDCK", "assay": "Antiviral activity tested against influenza A,H1N1 virus infected MDCK cell lines.", "conditions": "Canis lupus familiaris"}},
  "data": [
    {"smiles": "CN(C)CC1CCN(C23CC4CC(CC(C4)C2)C3)C1", "note": "(configuration not stated)", "values": [
      {"measurement": "MIC50", "setting": "HeLa [1]", "result": 400, "unit": "mg/L"},
      {"measurement": "MIC50", "setting": "HEF [2]", "result": "> 10", "unit": "mg/L"},
      {"measurement": "MIC50", "setting": "MDCK [3]", "result": "> 100", "unit": "mg/L"},
      {"measurement": "MIC50", "setting": "Vero [4]", "result": "> 400", "unit": "mg/L"},
      {"measurement": "MIC50", "setting": "[5]", "result": 16.1, "unit": "mg/L"},
      {"measurement": "MIC50", "setting": "CCRF-CEM [6]", "result": "> 40", "unit": "mg/L"},
      {"measurement": "MIC50", "setting": "HEF [7]", "result": "> 10", "unit": "mg/L"},
      {"measurement": "MIC50", "setting": "HeLa [8]", "result": "> 200", "unit": "mg/L"},
      {"measurement": "MIC50", "setting": "HEF [9]", "result": "> 10", "unit": "mg/L"},
      {"measurement": "MIC50", "setting": "Vero [10]", "result": "> 100", "unit": "mg/L"},
      {"measurement": "MIC50", "setting": "HEL [11]", "result": "> 20", "unit": "mg/L"},
      {"measurement": "MIC50", "setting": "CCRF-CEM [12]", "result": 79, "unit": "mg/L"},
      {"measurement": "MIC50", "setting": "MDCK [13]", "result": "> 100", "unit": "mg/L"},
      {"measurement": "MIC50", "setting": "Vero [14]", "result": "> 100", "unit": "mg/L"},
      {"measurement": "MIC50", "setting": "HeLa [15]", "result": "> 200", "unit": "mg/L"},
      {"measurement": "MIC50", "setting": "HeLa [16]", "result": "> 200", "unit": "mg/L"},
      {"measurement": "MIC50", "setting": "HEF [17]", "result": "> 10", "unit": "mg/L"},
      {"measurement": "MIC50", "setting": "Vero [18]", "result": "> 100", "unit": "mg/L"},
      {"measurement": "MIC50", "setting": "HEL [19]", "result": "> 50", "unit": "mg/L"},
      {"measurement": "MIC50", "setting": "HEF [20]", "result": 40, "unit": "mg/L"},
      {"measurement": "MIC50", "setting": "MDCK [21]", "result": 400, "unit": "mg/L"},
      {"measurement": "MIC50", "setting": "CCRF-CEM [22]", "result": "> 23", "unit": "mg/L"},
      {"measurement": "MIC50", "setting": "Vero [23]", "result": "> 100", "unit": "mg/L"},
      {"measurement": "MIC50", "setting": "HEL [24]", "result": "> 20", "unit": "mg/L"},
      {"measurement": "MIC50", "setting": "HEL [25]", "result": "> 50", "unit": "mg/L"},
      {"measurement": "MIC50", "setting": "Vero [26]", "result": "> 100", "unit": "mg/L"},
      {"measurement": "MIC50", "setting": "MDCK [27]", "result": "> 36", "unit": "mg/L"}
    ]}
  ]
}
